Values after ≈ are worked out from the molar mass of the structure shown.
Tests used:
Assay type in all cases: functional
Staphylococcus aureus [1] = test: Antimicrobial activity against heterogeneous vancomycin-susceptible Staphylococcus aureus assessed as intermediate isolates by agar dilution method
Staphylococcus aureus [2] = test: Antimicrobial activity against heterogeneous vancomycin-intermediate Staphylococcus aureus assessed as resistant isolates by agar dilution method
Staphylococcus aureus [3] = test: Antimicrobial activity against heterogeneous vancomycin-intermediate Staphylococcus aureus assessed as growth inhibition at 2 times MIC; design: scale not given: the % may be the effect or the level left
Staphylococcus aureus [4] = test: Antimicrobial activity against vancomycin-susceptible Staphylococcus aureus assessed as growth inhibition at 16 times MIC; design: scale not given: the % may be the effect or the level left
Staphylococcus aureus [5] = test: Antimicrobial activity against heterogeneous vancomycin-susceptible Staphylococcus aureus assessed as resistant isolates by agar dilution method
Staphylococcus aureus [6] = test: Antimicrobial activity against vancomycin-susceptible Staphylococcus aureus assessed as growth inhibition at 4 times MIC; design: scale not given: the % may be the effect or the level left
Staphylococcus aureus [7] = test: Antimicrobial activity against vancomycin-susceptible Staphylococcus aureus assessed as growth inhibition at 0.5 times MIC; design: scale not given: the % may be the effect or the level left
Staphylococcus aureus [8] = test: Antimicrobial activity against vancomycin-susceptible Staphylococcus aureus assessed as growth inhibition at 0.125 times MIC; design: scale not given: the % may be the effect or the level left
Staphylococcus aureus [9] = test: Antimicrobial activity against vancomycin-susceptible Staphylococcus aureus assessed as growth inhibition at MIC; design: scale not given: the % may be the effect or the level left
Staphylococcus aureus [10] = test: Antimicrobial activity against heterogeneous vancomycin-intermediate Staphylococcus aureus by agar dilution method
In short: (§1)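 Agar-dilution MICs were measured on a subset of 200 blood MRSA isolates from China. Agents: oxacillin, rifampin, gentamicin, levofloxacin, erythromycin, vancomycin, teicoplanin, tigecycline, ceftobiprole and linezolid. Phenotype came from the PAP-AUC ratio of each isolate to S. aureus Mu3 (VSSA <0.9; hVISA 0.9 to 1.3; VISA ≥1.3), read on BHI agar with 0 to 8.0 mg/liter vancomycin after 48 h at 35°C.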

Staphylococcus aureus [11] = test: Antimicrobial activity against heterogeneous vancomycin-intermediate Staphylococcus aureus assessed as growth inhibition at 0.125 times MIC; design: scale not given: the % may be the effect or the level left
Staphylococcus aureus [12] = test: Antimicrobial activity against heterogeneous vancomycin-susceptible Staphylococcus aureus assessed as susceptible isolates by agar dilution method
In short: (§2)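 MICs by agar dilution for all 200 MRSA blood isolates (oxacillin, rifampin, gentamicin, levofloxacin, erythromycin, vancomycin, teicoplanin, tigecycline, ceftobiprole, linezolid). Isolates were grouped by PAP-AUC ratio against S. aureus Mu3: below 0.9 VSSA, 0.9 to 1.3 hVISA, 1.3 or more VISA.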

Staphylococcus aureus [13] = test: Antimicrobial activity against vancomycin-susceptible Staphylococcus aureus by agar dilution method; in short: as §1
Staphylococcus aureus [14] = test: Antimicrobial activity against heterogeneous vancomycin-intermediate Staphylococcus aureus assessed as growth inhibition at 0.5 times MIC; design: scale not given: the % may be the effect or the level left
Staphylococcus aureus [15] = test: Antimicrobial activity against vancomycin-susceptible Staphylococcus aureus assessed as growth inhibition at 0.25 times MIC; design: scale not given: the % may be the effect or the level left
Staphylococcus aureus [16] = test: Antimicrobial activity against heterogeneous vancomycin-intermediate Staphylococcus aureus assessed as growth inhibition at MIC; design: scale not given: the % may be the effect or the level left
Staphylococcus aureus [17] = test: Antimicrobial activity against vancomycin-susceptible Staphylococcus aureus assessed as growth inhibition at 2 times MIC; design: scale not given: the % may be the effect or the level left
Staphylococcus aureus [18] = test: Antimicrobial activity against heterogeneous vancomycin-intermediate Staphylococcus aureus assessed as intermediate isolates by agar dilution method; in short: as §2
Staphylococcus aureus [19] = test: Antimicrobial activity against heterogeneous vancomycin-intermediate Staphylococcus aureus assessed as growth inhibition at 16 times MIC; design: scale not given: the % may be the effect or the level left
Staphylococcus aureus [20] = test: Antimicrobial activity against heterogeneous vancomycin-intermediate Staphylococcus aureus assessed as growth inhibition at 0.25 times MIC; design: scale not given: the % may be the effect or the level left
Staphylococcus aureus [21] = test: Antimicrobial activity against heterogeneous vancomycin-intermediate Staphylococcus aureus assessed as growth inhibition at 4 times MIC; design: scale not given: the % may be the effect or the level left
Staphylococcus aureus [22] = test: Antimicrobial activity against heterogeneous vancomycin-intermediate Staphylococcus aureus assessed as susceptible isolates by agar dilution method; in short: as §2

CN[C@H](CC(C)C)C(=O)N[C@H]1C(=O)N[C@@H](CC(N)=O)C(=O)N[C@H]2C(=O)N[C@H]3C(=O)N[C@H](C(=O)N[C@H](C(=O)O)c4cc(O)cc(O)c4-c4cc3ccc4O)[C@H](O)c3ccc(c(Cl)c3)Oc3cc2cc(c3O[C@@H]2O[C@H](CO)[C@@H](O)[C@H](O)[C@H]2O[C@H]2C[C@](C)(N)[C@H](O)[C@H](C)O2)Oc2ccc(cc2Cl)[C@H]1O [VANCOMYCIN]
Activity (Staphylococcus aureus [1]): 0% | Activity (Staphylococcus aureus [2]): 0% | Activity (Staphylococcus aureus [3]): 96.3% | Activity (Staphylococcus aureus [4]): 100% | Activity (Staphylococcus aureus [5]): 0% | Activity (Staphylococcus aureus [6]): 100% | Activity (Staphylococcus aureus [7]): 35.8% | Activity (Staphylococcus aureus [8]): 0% | Activity (Staphylococcus aureus [9]): 99.4% | MIC50 (Staphylococcus aureus [10]): 1 µg/mL (≈ 0.69 µM) | MIC90 (Staphylococcus aureus [10]): 2 µg/mL (≈ 1.38 µM) | Activity (Staphylococcus aureus [11]): 0% | Activity (Staphylococcus aureus [12]): 100% | MIC50 (Staphylococcus aureus [13]): 1 µg/mL (≈ 0.69 µM) | MIC90 (Staphylococcus aureus [13]): 1 µg/mL (≈ 0.69 µM) | Activity (Staphylococcus aureus [14]): 3.7% | Activity (Staphylococcus aureus [15]): 0% | Activity (Staphylococcus aureus [16]): 85.2% | Activity (Staphylococcus aureus [17]): 100% | Activity (Staphylococcus aureus [18]): 3.7% | Activity (Staphylococcus aureus [19]): 100% | Activity (Staphylococcus aureus [20]): 0% | Activity (Staphylococcus aureus [21]): 100% | Activity (Staphylococcus aureus [22]): 96.3%
